Assay outcomes from PubChem.
VIM-2 inh: inhibitors of Pseudomonas aeruginosa VIM-2 metallo-beta-lactamase. purified VIM-2, nitrocefin hydrolysis, epi-absorbance fluorescence. inhibition, % at 5.6 µM. hit rate 0.89% among 290,000. AID 1527;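 active = inhibition above the mean of all tested compounds plus 3 SD, cutoff set per screening run, cut at about 7.5% in these data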;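 note: red hydrolysis product quenches plate fluorescence so inhibitors raise well fluorescence; 0% = enzyme with DMSO and 100% = DMSO without enzyme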
PHOSPHO1 block: PHOSPHO1 (human) inhibition; Q8TCT1; recombinant PHOSPHO1, absorbance phosphatase assay; inhibition, % at 13.3 µM; hit rate 1.1% among 290,000; AID 1565; in the data active = inhibition above about 60%
Target sequence (Q8TCT1 whole entry, looked up): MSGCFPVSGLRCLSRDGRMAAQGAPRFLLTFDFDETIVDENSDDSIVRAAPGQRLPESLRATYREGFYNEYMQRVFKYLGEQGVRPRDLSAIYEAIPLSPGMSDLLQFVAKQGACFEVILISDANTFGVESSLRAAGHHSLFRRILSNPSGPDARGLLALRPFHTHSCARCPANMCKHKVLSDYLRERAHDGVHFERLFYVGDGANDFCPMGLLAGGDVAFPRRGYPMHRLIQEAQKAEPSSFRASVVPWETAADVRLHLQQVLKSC
PvdQ acylase: P. aeruginosa PvdQ acylase inhibition; purified PvdQ acylase, fluorescence plate reader; inhibition, % at 10 µM; hit rate 0.063% among 340,000; AID 488965; in the data active = inhibition above about 30%, passing the limit was not always enough;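 note: 0% = vehicle neutral wells and 100% = reference inhibitor wells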
Yeast superoxide: lowers age-related superoxide in aged yeast cells; S. cerevisiae aged cells, superoxide DHE fluorescence; hits give low values; superoxide response (% of plate mean), % at 10 µM; hit rate 0.18% among 330,000;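 active = superoxide response under a set limit, about three screen SD below normal, cut at about 65% in these data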;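 note: yeast aged for seven days with compound at 30 °C before DHE staining; 100% = average MFI of all compound-treated wells on the plate with controls excluded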
IMP-1 inh-1: blocks Pseudomonas aeruginosa IMP-1 metallo-beta-lactamase; inhibition, % at 5.6 µM; purified IMP-1, nitrocefin hydrolysis, epi-absorbance fluorescence; hit rate 0.45% among 290,000;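 active = inhibition above the mean plus 3 SD of all compounds in the same screening run, cut at about 4.5% in these data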;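 note: 0% = IMP-1 with DMSO and 100% = DMSO wells lacking enzyme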
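System – purified recombinant IMP-1 beta-lactamase · Input – IMP-1 dispensed at 0.2 nM · Timing – 15 min preincubation plus 25 min reaction at 25 °C · Signal – Epi-absorbance fluorescence, 480 nm excitation, 530 nm emission · Measure – percent IMP-1 inhibition derived from blank-referenced optical density · Controls – Enzyme-plus-DMSO low control, enzyme-free DMSO high control · Replication – singlicate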
IMP-1 inh-2: blocks IMP-1 metallo-beta-lactamase in VIM-2 selectivity screen; shares compounds with VIM-2 inh; purified IMP-1, nitrocefin hydrolysis, epi-absorbance fluorescence; inhibition, % at 5.6 µM; 1,300 tested, under 10 active; AID 1856; call rule not given here;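 note: 0% = enzyme with vehicle and 100% = vehicle without enzyme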
VIM-2 FRET ctr: VIM-2 FRET inhibition, artifact counter-screen | shares compounds with VIM-2 inh | purified VIM-2, CCF2 FRET substrate hydrolysis | inhibition, % at 5.6 µM | hit rate 23% among 1,300;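 active = inhibition above the mean of all tested compounds plus 3 SD, cut at about 19% in these data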;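 note: 0% = VIM-2 plus DMSO and 100% = no enzyme wells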
TEM-1 counter: blocks E. coli TEM-1 beta-lactamase in VIM-2 selectivity screen; AID 1866; shares compounds with VIM-2 inh; Purified TEM-1, nitrocefin hydrolysis, epi-absorbance fluorescence; inhibition, % at 5.6 µM; hit rate 3% among 1,300;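 active = inhibition above that campaign's mean inhibition plus 3 SD, cut at about 0.46% in these data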;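 note: 0% = TEM-1 with DMSO and 100% = TEM-1 with 100 µM potassium clavulanate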
Target sequence (P62593 whole entry, looked up): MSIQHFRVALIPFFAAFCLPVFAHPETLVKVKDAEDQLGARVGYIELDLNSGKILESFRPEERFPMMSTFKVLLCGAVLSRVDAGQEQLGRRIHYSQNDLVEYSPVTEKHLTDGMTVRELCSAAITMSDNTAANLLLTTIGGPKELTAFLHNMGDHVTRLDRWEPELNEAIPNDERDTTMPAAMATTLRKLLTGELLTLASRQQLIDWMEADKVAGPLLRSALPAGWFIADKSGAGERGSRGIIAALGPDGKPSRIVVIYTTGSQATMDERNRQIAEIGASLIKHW
VIM-2 confirm 2: confirmation of P. aeruginosa VIM-2 metallo-beta-lactamase inhibitors. AID 2187. purified VIM-2, nitrocefin hydrolysis, epi-absorbance. inhibition, % at 5.6 µM. shares compounds with VIM-2 inh. hit rate 96% among 1,300;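 active = inhibition of the VIM-2 beta-lactamase enzyme above about 11% from the earlier first-round screen, limit read from the data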;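 note: 0% = VIM-2 with DMSO and 100% = buffer wells without enzyme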
* hit, by the source's call; / = not tested or not shown. Rows were chosen to be rich in hits. Some 2.2% of all compounds tested hit in one or more screens of this group.

SMILES	VIM-2 inh	PHOSPHO1 block	PvdQ acylase	Yeast superoxide	IMP-1 inh-1	IMP-1 inh-2	VIM-2 FRET ctr	TEM-1 counter	VIM-2 confirm 2
C=C(C)C1Cc2c(C)nn(-c3cc(C)c4ccccc4n3)c2C1 (configuration not stated)	-3	/	/	/	0	/	/	/	/
Cc1ccsc1/C=C/c1ccc2ccccc2n1	1	27	-5	90	-1	/	/	/	/
Cc1c(OCC(=O)NCCN2CCOCC2)ccc2c3c(c(=O)oc12)CCC3	27*	26	0	99	1	-2	-3	-10	31*
CC(=O)N1CC(C)Oc2ccc(S(=O)(=O)NC(CC(=O)O)c3cc(C)ccc3C)cc21 (configuration not stated)	-1	27	-12	86	-1	/	/	/	/
COc1cccc(C2(C)NC(=O)N(CC(=O)Nc3ccc(N4CCOCC4)cc3)C2=O)c1 (configuration not stated)	/	/	-16	91	/	/	/	/	/
c1ccc(-c2nc(NCCCn3ccnc3)c3oc4ccccc4c3n2)cc1	19*	-4	6	89	-5	-2	-26	-6	35*
CCOc1ccc(Nc2cc(C)nc(-n3nc(C)cc3C)n2)cc1	17*	2	7	91	-5	-4	-64	-7	43*
NS(=O)(=O)c1ccc(NC(=S)NC(=O)c2ccc(Br)o2)cc1	-3	21	4	94	-4	/	/	/	/
COc1ccc(CCn2c(=N)c(C(=O)NCCN3CCOCC3)cc3c(=O)n4cccc(C)c4nc32)cc1OC	19*	24	-9	104	-3	-3	0	-6	27*
Cc1c(C)c2ccc(OCC(=O)NCCCn3ccnc3)c(C)c2oc1=O	42*	12	-3	113	1	-4	-4	-12	49*
Cn1c(COc2ccc(F)cc2)nnc1SCC(=O)NC1CC1	-1	41	-14	100	-3	/	/	/	/
O=C(CCCCCn1c(=S)[nH]c2cc3c(cc2c1=O)OCO3)N1CCN(c2ccccc2)CC1	-4	-8	-5	89	-4	/	/	/	/
Cc1c(OC(C)C(=O)NCCN2CCOCC2)ccc2c3c(c(=O)oc12)CCC3 (configuration not stated)	19*	8	-7	100	-2	-5	2	-13	26*
CCOC(=O)c1c(O)c2ccccc2n(-c2ccccc2)c1=O	-1	14	0	90	-2	/	/	/	/
Cc1cccn2c(=O)c3cc(C(=O)NCC(C)C)sc3nc12	14*	37	-21	115	-3	-2	-3	-3	23*
O=C(CCC1CCCNC1)c1ccccc1 (configuration not stated)	1	29	/	97	-1	/	/	/	/
O=C(C[C@@H]1C/C=C\C[C@@H](Cc2ccc(F)cc2)C(=O)OCCNC1=O)N[C@H](CO)Cc1ccccc1	/	/	-4	96	/	/	/	/	/
CCN1CCc2nc3sc(C(=O)N4CCc5ccccc5C4)c(N)c3cc2C1	0	13	1	103	-3	/	/	/	/
COc1cc2c(cc1OC)/C(=C/C(=O)c1ccc(F)cc1)NCC2	14*	-5	-12	87	-2	-3	-5	-6	19*
CNc1ccccc(C(=O)/C=C/c2ccccc2OC)c1=O	-2	11	-11	118	2	/	/	/	/
CCCN(CCC)C(=O)c1cc2c(=O)n3cccc(C)c3nc2s1	12*	16	-18	110	-3	-3	-2	-5	17*
COc1ccc(NC(=O)N2CCN(c3nc(-c4cccc(OC)c4)cs3)CC2)cc1	-2	7	-16	106	-1	/	/	/	/
CCN1CCN(CC(=O)n2c3c(c4ccccc42)CC(C)CC3)CC1 (configuration not stated)	19*	-7	-8	93	0	-1	28*	-3	29*
Cn1c(=O)n(C)c2cc(/C=N/n3cnnc3)ccc21	15*	-25	-5	120	-3	-3	1	-6	45*
Cc1c(OC(C)C(=O)NCc2ccccn2)ccc2c3c(c(=O)oc12)CCC3 (configuration not stated)	19*	-11	-8	95	-1	-2	2	-5	28*
SMILES	VIM-2 inh	PHOSPHO1 block	PvdQ acylase	Yeast superoxide	IMP-1 inh-1	IMP-1 inh-2	VIM-2 FRET ctr	TEM-1 counter	VIM-2 confirm 2
CC(C)[C@H](NC(=O)N1CC(=O)Nc2ccccc21)C(=O)N[C@H](Cc1c[nH]c2ccccc12)C(=O)O	13*	18	-11	109	1	-1	22*	-1	12*
CCCN(CCC)CCCNC(=O)c1cc2c(=O)n(CC)c3ccccc3c2s1	14*	29	-13	100	1	-2	-2	-5	21*
Cn1c(SCc2cccc(F)c2)nnc1-c1ccncc1	-2	33	-5	87	-2	/	/	/	/
COc1cccc(-c2coc3c(C)c4oc(=O)c(CCC(=O)O)c(C)c4cc23)c1	15*	37	8	120	-3	-3	6	-10	22*
CC(C)(C)n1ncc2c(=O)n(Cc3cccc(Cn4cnc5c(cnn5C(C)(C)C)c4=O)c3F)cnc21	/	/	-4	97	/	/	/	/	/
CC(C)NC(=O)CSc1nc2ccccc2n1-c1ccccc1	-7	-4	-10	115	-5	/	/	/	/
COc1ccc(CCNC(=O)c2cc3c(=O)n4ccccc4nc3n(CCCN3CCOCC3)c2=N)cc1OC	15*	28	-5	131	0	-3	-9	-4	21*
Cc1ccc2nc3c(cc(C(=O)NC4CCCC4)c(=N)n3CCCn3ccnc3)c(=O)n2c1	29*	-8	/	92	0	-4	-17	-5	68*
CCOC(=O)c1ccc(NC(=O)c2nc(SC)ncc2Cl)cc1	2	20	0	90	-3	/	/	/	/
C=C(C)CNC(=S)N/N=C(\C)c1ccc(-n2ccnc2)cc1	79*	33	-14	87	-5	-3	-8	-9	88*
Cc1onc(-c2ccccc2Cl)c1C(=O)Nc1nnc(C(C)C)s1	2	1	1	111	-3	/	/	/	/
COCCNC(=O)c1cc(-c2ccccn2)nc2ccc(S(=O)(=O)N3CCC(C)CC3)cc12	-4	33	0	118	-4	/	/	/	/
CCC(=O)c1ccc(OCCn2cncn2)cc1	-2	14	-6	96	-5	/	/	/	/
COc1cc2[nH]c(=S)nc(NCCC(C)C)c2cc1OC	-3	-103	-12	104	-3	/	/	/	/
CC(Oc1ccc2c3c(c(=O)oc2c1)CCC3)C(=O)NCc1ccccn1 (configuration not stated)	21*	48	-3	101	0	-2	3	-5	29*
CCN1CCN(CCNC(=O)CCc2c(C)c3c(C)nn(-c4ccccc4)c3n(C)c2=O)CC1	19*	10	-4	102	-4	-3	-1	-3	30*
N#Cc1cc(Cl)c(N2CCOCC2)cc1C#N	-3	19	-5	106	-3	/	/	/	/
